We go through 16 compounds from ChEMBL document CHEMBL3112469, “Substituted 2-phenylimidazopyridines: a new class of drug leads for human African trypanosomiasis” (J Med Chem, 2014).

≈ marks a conversion by molar mass, not a printed value. Calls of active or inactive are those of the source. The calls are words filed in the database; no cut-off is given here. Where only a bound is given, the exact number is not on record here.

Data set [1] relates to Trypanosoma brucei rhodesiense. In words: Antiparasitic activity against Trypanosoma brucei rhodesiense. It counts as functional, organism-based.
A further data set concerns HepG2. In words: Cytotoxicity against human HepG2 cells after 48 hrs by Alamar Blue assay. It counts as cell-based. The note with it: hepg2, 48 h.
Data set [2] in a line: Cytotoxicity against human CRL8155 cells after 48 hrs by Alamar Blue assay. In kind it is cell-based. The conditions noted are these: crl8155, 48 h.
In data set [3] the test system is Trypanosoma brucei brucei. Put plainly: Antiparasitic activity against Trypanosoma brucei brucei BF427 assessed as growth inhibition by Alamar Blue assay. It counts as functional, organism-based. A digest of the protocol: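 Bloodstream-form T. brucei brucei BF427 grown with serial compound dilutions, each tested in triplicate. Growth quantified with AlamarBlue. Pentamidine isothionate included in every assay as positive control.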

The next data set deals with L6. Put plainly: Cytotoxicity against rat L6 cells after 48 hrs by Alamar Blue assay. It counts as cell-based. The conditions noted are these: l6, 48 h.
Data set [4] in a line: Apparent permeability across MDCK2 cells expressing human MDR1. It counts as ADME, cell-based, Canis lupus familiaris. The note with it: dog, mdck-ii. Put shortly: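 MDCKII cells transfected with human MDR1 (P-gp) grown as monolayers; permeability (Papp) measured in triplicate with and without the MDR1 inhibitor GF-120918.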
In data set [5] the test system is Trypanosoma brucei rhodesiense. Put plainly: Antitrypanosomal activity against Trypanosoma brucei rhodesiense ST1B900 infected in Swiss Webster mouse assessed as cure from infection at 1 mg/kg, po bid administered 48 hrs postinfection for 5 days measured on day 4 to 13. In kind it is functional, organism-based. Further details: dose 1 mg/kg.
The nature of data set [6]: (§1) Cmax in mouse plasma at 50 mg/kg, po LC-MS analysis. In kind it is ADME, organism-based. Further details: dose 50 mg/kg, route oral. The conditions noted are these: plasma. A digest of the protocol: (§2)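 Mice, groups of three, were given 50 mg/kg by oral gavage in 0.2 mL vehicle (7% Tween 80, 3% ethanol, 5% DMSO, 0.9% saline). Blood was sampled at 30, 60, 120, 180, 240 and 360 min. Plasma was separated and extracted with acetonitrile, and compound was quantified by LC-MS/MS.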

In data set [7] the test system is Rattus norvegicus. Put plainly: Oral bioavailability in Sprague-Dawley rat at 21.3 mg/kg by LC-MS analysis. It counts as ADME, organism-based. The conditions noted are these: in vivo.
The test system of data set [8] is Rattus norvegicus. In words: Apparent volume of distribution at steady state in Sprague-Dawley rat at 20 mg/kg, po and 5 mg/kg, iv by LC-MS analysis. In kind it is ADME, organism-based. The note with it: in vivo. A digest of the protocol:
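Jugular-cannulated Sprague-Dawley rats, two per route. Oral gavage 20 mg/kg or iv 5 mg/kg infused over 0–3 min, each in 1 mL of 7% Tween 80/3% EtOH/5% DMSO/saline. Jugular blood sampled from 5 to 1440 min. Plasma extracted with acetonitrile and analysed by LC-MS/MS.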

The nature of data set [9]: (§3) Tmax in mouse plasma at 50 mg/kg, po by LC-MS analysis. It counts as ADME, organism-based. Further details: dose 50 mg/kg, route oral. The note with it: plasma. A digest of the protocol: as §2
For data set [10], the system named is Trypanosoma brucei rhodesiense. Put plainly: Antitrypanosomal activity against Trypanosoma brucei rhodesiense ST1B900 infected in Swiss Webster mouse assessed as cure from infection at 50 mg/kg, po qd administered 48 hrs postinfection for 5 days measured on day 60. Further details: dose 50 mg/kg. It counts as functional, organism-based.
Data set [11] has as its system Trypanosoma brucei rhodesiense. In words: Antitrypanosomal activity against Trypanosoma brucei rhodesiense ST1B900 infected in Swiss Webster mouse assessed as cure from infection at 5 to 50 mg/kg, po bid administered 48 hrs postinfection for 5 days measured on day 60. It counts as functional, organism-based.
Data set [12] is described as follows: (§4) AUC in mouse plasma at 50 mg/kg, po by LC-MS analysis. In kind it is ADME, organism-based. The note with it: plasma. Further details: dose 50 mg/kg, route oral. A digest of the protocol:
as §2

Data set [13] deals with Nucleic Acid. Put plainly: Ratio of drug level in brain to plasma in mouse at 5 mg/kg, ip after 60 mins. Further details: dose 5 mg/kg, route intraperitoneal. It counts as ADME, organism-based. The conditions noted are these: 1 h. A digest of the protocol: (§5)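 Mice, groups of three, received 5 mg/kg ip in 0.4 mL vehicle (7% Tween 80, 3% ethanol, 5% DMSO, 0.9% saline) and were sacrificed at set times. Brains were weighed, frozen and homogenized in acetonitrile; plasma came from heparinized capillary blood. Both were measured by LC-MS/MS. Brain concentration used 1 g = 1 mL and was corrected for 2.5% vasculature volume.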

Data set [14] relates to Nucleic Acid. In words: Ratio of drug level in brain to plasma in mouse at 5 mg/kg, ip after 15 mins. It counts as ADME, organism-based. Further details: dose 5 mg/kg, route intraperitoneal. The conditions noted are these: 0.25 h. Put shortly: as §5
The next data set deals with Liver microsome. In words: Half life in human liver microsomes by LC-MS analysis. In kind it is ADME. A digest of the protocol: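 Compounds incubated with mouse or human liver microsomes. Samples removed at time points and analysed by LC-MS/MS. Dextromethorphan and testosterone used as reference drugs to standardize each assay.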
A short description of data set [15]: Aqueous solubility of the compound at pH 2 after 5 to 10 mins by HPLC analysis. In kind it is physicochemical. The conditions noted are these: buffer.
For data set [16], the system named is Mus musculus. Described as §1. In kind it is ADME, organism-based. Further details: dose 50 mg/kg, route oral. The conditions noted are these: in vivo. A digest of the protocol: as §2
A short description of data set [17]: Aqueous solubility of the compound at pH 7.4 after 5 to 10 mins by HPLC analysis. In kind it is physicochemical. The conditions noted are these: buffer.
Data set [18] relates to Mus musculus. The data set is described as §3. It counts as ADME, organism-based. Further details: dose 50 mg/kg, route oral. The conditions noted are these: in vivo. A digest of the protocol: as §2
Data set [19] is described as follows: Clearance in mouse plasma at 50 mg/kg, po by LC-MS analysis. It counts as ADME, organism-based. Further details: dose 50 mg/kg, route oral. A digest of the protocol:
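Mice, three per compound, given 50 mg/kg by oral gavage in 0.2 mL of 7% Tween 80/3% ethanol/5% DMSO/0.9% saline. Plasma extracted with acetonitrile and quantified by LC-MS/MS.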

In data set [20] the test system is Mus musculus. Described as §4. It counts as ADME, organism-based. Further details: dose 50 mg/kg, route oral. The note with it: in vivo. A digest of the protocol:
as §2

Data set [21] relates to Mus musculus. In words: Elimination half life in mouse plasma at 50 mg/kg, po by LC-MS analysis. The note with it: in vivo. In kind it is ADME, organism-based. Further details: dose 50 mg/kg, route oral. A digest of the protocol:
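Mice dosed by oral gavage at 50 mg/kg in 0.2 mL vehicle (7% Tween 80, 3% ethanol, 5% DMSO, 0.9% saline), groups of three. Plasma separated and extracted with acetonitrile, and compound quantified by LC-MS/MS.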

In the case of `O=C(Nc1ccc(Cl)c(-c2nc3ncccc3o2)c1)C(F)(F)F`, in [1], the EC50 is above 50 µM.

On to `O=C(Nc1ccc(F)c(-c2nc3cc(Cl)cnc3[nH]2)c1)c1ccco1`, for which the CC50 in the data set on HepG2 was above 50 µM; in data set [2], 1.7 µM; with L6, above 50 µM. The EC50 in data set [3] amounted to 0.07 µM.

Consider `O=C(Nc1ccc(F)c(-c2nc3cc(Cl)cnc3[nH]2)c1)N1CCCC1`, for which the CC50 with HepG2 is above 50 µM; in data set [2] it was above 50 µM; in the data set on L6, 15 µM. Besides, the EC50 in [3] was determined as 0.05 µM.

Consider `O=C(Nc1ccc(F)c(-c2nc3ncc(-c4ccc(F)cc4)cc3o2)c1)c1ccco1`, for which the CC50 in the data set with HepG2 is 32 µM; in data set [2] it was above 50 µM. Besides, the EC50 came to 0.05 µM in data set [3] and 0.1 µM in data set [1].

As to `Cc1cncc(-c2cnc3[nH]c(-c4cc(NC(=O)N5CCCC5)ccc4F)nc3c2)c1`, the CC50 (in the data set on HepG2; in [2]) was above 50 µM in each case. Besides, in data set [3], the EC50 came to 0.01 µM.

Take `O=C(Nc1ccc(F)c(-c2nc3cc(-c4ccc(Cl)nc4)cnc3[nH]2)c1)N1CCCC1`: the CC50 in the data set with HepG2 was above 50 µM; in data set [2] it was 3.8 µM. Besides, the EC50 in data set [3] came to 0.01 µM.

As to `O=C(Nc1ccc(F)c(-c2nc3ncc(-c4ccccc4)cc3o2)c1)c1ccco1`, the EC50 in data set [3] is 0.04 µM; in data set [1] it was 0.08 µM. For the same compound, the midpoint of cytotoxicity with L6, the CC50, lay at 7 µM.

On to `O=C(Nc1ccc(F)c(-c2nc3cc(-c4ccccc4)cnc3[nH]2)c1)N1CCCC1`, for which the Papp in [4] came to 40.1 ×10⁻⁶ cm/s. In addition, in data set [5], the result was inactive. Moreover, the Cmax in data set [6] stood at 4300 nM. Besides, the F in the data set with Rattus norvegicus [7] is 35%. The EC50 in data set [3] was 0.002 µM. The “Vdss(app)” value in the data set with Rattus norvegicus [8] came to 2.4 L/kg. In addition, in data set [9], the time to peak (Tmax) was 30 min. In addition, the outcome in data set [10] and in data set [11] was Active. The compound also showed an AUC in data set [12] of 18.8 µM·h. The BPR in the data set on Nucleic Acid [13] is 0.5.

In the case of `COc1ccccc1-c1cnc2[nH]c(-c3cc(NC(=O)N4CCCC4)ccc3F)nc2c1`, the CC50 with HepG2 was above 50 µM; in data set [2] it was 13 µM. In addition, the EC50 in data set [3] was determined as 0.005 µM.

Take `O=C(Nc1ccc(F)c(-c2nc3cc(-c4cncnc4)cnc3[nH]2)c1)N1CCCC1`: the CC50 with HepG2 was above 50 µM; in [2], 12 µM. In addition, the EC50 in data set [3] came out at 0.03 µM.

For the compound `O=C(c1ccco1)N(C(=O)c1ccco1)c1ccc(F)c(-c2nc3ncccc3o2)c1`, the CC50 (in the data set with HepG2; in data set [2]; in the data set with L6) was above 50 µM in each case. Besides, in data set [3], the EC50 is 0.12 µM.

As for `COc1ccc(-c2cnc3[nH]c(-c4cc(NC(=O)N5CCCC5)ccc4F)nc3c2)cn1`, the CC50 (in the data set on HepG2; in [2]) was above 50 µM each time. Moreover, the EC50 in data set [3] stood at 0.005 µM.

Regarding `COc1ncc(-c2cnc3[nH]c(-c4cc(NC(=O)N5CCCC5)ccc4F)nc3c2)cn1`, the CC50 in the data set with HepG2 was 9.8 µM; in [2] it was 3.9 µM. Moreover, the EC50 in [3] amounted to 0.06 µM.

As for `O=C(Nc1ccc(F)c(-c2nc3cc(-c4ccoc4)cnc3[nH]2)c1)N1CCCC1`, the CC50 in the data set on HepG2 is above 50 µM; in [2] it was 25 µM. For the same compound, the EC50 in [3] amounted to 0.004 µM.

With `O=C(Nc1ccc(Cl)c(-c2nc3ncccc3o2)c1)c1ccco1`, the BPR is reported as 0.54 in the data set on Nucleic Acid [14] and 0.38 in the data set on Nucleic Acid [13]. This compound also had a t1/2 in the data set with Liver microsome of 6.4 min. In addition, the Papp in data set [4] was found to be 41.7 ×10⁻⁶ cm/s. Also, the solubility in [15] stood at 22 µM (≈ 7.47 µg/mL); in data set [17] it was 20 µM (≈ 6.79 µg/mL). Moreover, the CC50 (in the data set on HepG2; in data set [2]; in the data set with L6) was above 50 µM each time. The same compound showed a Cmax in the data set with Mus musculus [16] of 60 nM. Also, in data set [3], the EC50 was determined as 0.22 µM. Also, the Tmax with Mus musculus [18] amounted to 30 min. Besides, the CL/F in data set [19] stood at 98 mL/min/kg. For the same compound, the AUC in the data set on Mus musculus [20] amounted to 187 µM·min. Moreover, in the data set with Mus musculus [21], the “beta t1/2” value is 53 min.

`O=C(Nc1ccc(F)c(-c2nc3cc(-c4ccnc(Cl)c4)cnc3[nH]2)c1)N1CCCC1`: the CC50 (in the data set on HepG2; in [2]) was above 50 µM each time. Also, the EC50 in data set [3] is 0.004 µM.
